≈ marks a conversion by molar mass, not a printed value. Numbered stars: 1 amine (or outer) side, 2 acyl side, 3 side chain; on linkers, the order of the positions; unused ones are H or OH. Bridge positions count the residues as written; N and C are the ends. Square brackets hold non-standard residues; d marks the D form. Peptide text beside a SMILES is read from it. * marks the point of attachment. X2 = O=C([C@@H](Cc1ccc(-c2ccncc2)cc1)N[*:1])[*:2]; GABA(3R-Bn) = O=C(C[C@H](CN[*:1])Cc1ccccc1)[*:2]; X1 = CC[C@H](C)CCCCC(=O)*; Dab = NCC[C@H](N)C(=O)O; Dap = NC[C@H](N)C(=O)O
Assays:
Escherichia coli [1] = test: Antibacterial activity against Escherichia coli ATCC 25922 by CLSI based broth microdilution method; assay type: functional
Summary of the method: (§1)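 Broth microdilution MIC per CLSI guidelines (M07-A9) in cation-adjusted Mueller-Hinton broth; panel of Gram-negative strains including clinical isolates with reduced polymyxin B susceptibility.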

Escherichia coli [2] = test: Antibacterial activity against Escherichia coli IHMA 940398 by CLSI based broth microdilution method; assay type: functional; summary of the method: as §1
Klebsiella pneumoniae [3] = test: Antibacterial activity against Klebsiella pneumoniae ATCC 4352 by CLSI based broth microdilution method; assay type: functional; summary of the method: as §1
Klebsiella pneumoniae [4] = test: Antibacterial activity against Klebsiella pneumoniae IHMA 652780 by CLSI based broth microdilution method; assay type: functional; summary of the method: as §1
Pseudomonas aeruginosa [5] = test: Antibacterial activity against Pseudomonas aeruginosa ATCC 27853 by CLSI based broth microdilution method; assay type: functional; summary of the method: as §1
Pseudomonas aeruginosa [6] = test: Antibacterial activity against Pseudomonas aeruginosa IHMA 517175 by CLSI based broth microdilution method; assay type: functional; summary of the method: as §1
Acinetobacter baumannii [7] = test: Antibacterial activity against Acinetobacter baumannii NCTC 13424 by CLSI based broth microdilution method; assay type: functional; summary of the method: as §1
Acinetobacter baumannii [8] = test: Antibacterial activity against Acinetobacter baumannii IHMA 863866 by CLSI based broth microdilution method; assay type: functional; summary of the method: as §1
[9] = Ratio of test compound IC50 to polymyxin B IC50 for cytotoxicity against human HK2 cells incubated for 24 hrs by resazurin blue dye based assay; assay type: cell-based; details: HK-2 cells, read-out: Ratio IC50
Summary of the method: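 Confluent monolayers of human proximal tubule epithelial HK-2 cells exposed to compound for 24h at 37°C, 5% CO2; top concentration 1,000 or 3,000 μg/mL, semi-log dilutions, 9 points. Viability read with resazurin blue; log-concentration dose-response fit with bottom constrained to zero gives IC50, expressed relative to polymyxin B IC50 run in the same experiment.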

Row | Structure (SMILES) | MIC (Escherichia coli [1]) | MIC (Escherichia coli [2]) | MIC (Klebsiella pneumoniae [3]) | MIC (Klebsiella pneumoniae [4]) | MIC (Pseudomonas aeruginosa [5]) | MIC (Pseudomonas aeruginosa [6]) | MIC (Acinetobacter baumannii [7]) | MIC (Acinetobacter baumannii [8]) | selectivity ratio at 24 h [9]
1 | CC[C@H](C)CCCCC(=O)N[C@@H](CCN)C(=O)N[C@H](C(=O)N[C@@H](CCN)C(=O)N[C@H]1CCNC(=O)[C@H]([C@@H](C)O)NC(=O)[C@H](CCN)NC(=O)[C@H](CCN)NC(=O)[C@H](CC(C)C)NC(=O)[C@@H](Cc2ccc(Br)cc2)NC(=O)[C@H](CCN)NC1=O)[C@@H](C)O | 0.5 µg/mL (≈ 0.39 µM) | 4 µg/mL (≈ 3.12 µM) | 0.5 µg/mL (≈ 0.39 µM) | 0.5 µg/mL (≈ 0.39 µM) | 0.5 µg/mL (≈ 0.39 µM) | 2 µg/mL (≈ 1.56 µM) | 0.5 µg/mL (≈ 0.39 µM) | 4 µg/mL (≈ 3.12 µM) | –
2 | CC[C@H](C)CCCCC(=O)N[C@@H](CCN)C(=O)N[C@H](C(=O)N[C@@H](CCN)C(=O)N[C@H]1CCNC(=O)[C@H]([C@@H](C)O)NC(=O)[C@H](CCN)NC(=O)[C@H](CCN)NC(=O)[C@H](CC(C)C)NC(=O)[C@@H](Cc2ccc(-c3ccccc3)cc2)NC(=O)[C@H](CCN)NC1=O)[C@@H](C)O | 1 µg/mL (≈ 0.781 µM) | 8 µg/mL (≈ 6.25 µM) | 0.5 µg/mL (≈ 0.391 µM) | 0.5 µg/mL (≈ 0.391 µM) | 1 µg/mL (≈ 0.781 µM) | 2 µg/mL (≈ 1.56 µM) | 1 µg/mL (≈ 0.781 µM) | 16 µg/mL (≈ 12.5 µM) | 0.14
3 | CC[C@H](C)CCCCC(=O)N[C@@H](CCN)C(=O)N[C@H](C(=O)N[C@@H](CCN)C(=O)N[C@H]1CCNC(=O)[C@H]([C@@H](C)O)NC(=O)[C@H](CCN)NC(=O)[C@H](CCN)NC(=O)[C@H](CC(C)C)NC(=O)[C@@H](CC2CCCCC2)NC(=O)[C@H](CCN)NC1=O)[C@@H](C)O | 0.5 µg/mL (≈ 0.413 µM) | 8 µg/mL (≈ 6.61 µM) | 0.5 µg/mL (≈ 0.413 µM) | 1 µg/mL (≈ 0.827 µM) | 1 µg/mL (≈ 0.827 µM) | 4 µg/mL (≈ 3.31 µM) | 0.5 µg/mL (≈ 0.413 µM) | 32 µg/mL (≈ 26.5 µM) | –
4 | CC(C)C[C@@H]1NC(=O)[C@@H](CC2CCCCC2)NC(=O)[C@H](CCN)NC(=O)[C@@H](NC(=O)[C@H](CN)NC(=O)[C@@H](NC(=O)C[C@H](CN)C2CCCCC2)[C@@H](C)O)CCNC(=O)[C@H]([C@@H](C)O)NC(=O)[C@H](CCN)NC(=O)[C@H](CCN)NC1=O | 0.5 µg/mL (≈ 0.445 µM) | 8 µg/mL (≈ 7.13 µM) | – | 2 µg/mL (≈ 1.78 µM) | 0.5 µg/mL (≈ 0.445 µM) | 2 µg/mL (≈ 1.78 µM) | 0.125 µg/mL (≈ 0.111 µM) | 32 µg/mL (≈ 28.5 µM) | –
5 | CC[C@H](C)CCCCC(=O)N[C@@H](CCN)C(=O)N[C@H](C(=O)N[C@@H](CCN)C(=O)N[C@H]1CCNC(=O)[C@H]([C@@H](C)O)NC(=O)[C@H](CCN)NC(=O)[C@H](CCN)NC(=O)[C@H](CC(C)C)NC(=O)[C@@H](Cc2ccc(-c3ccncc3)cc2)NC(=O)[C@H](CCN)NC1=O)[C@@H](C)O (X1-[Dab]T[Dab][Dab][Dab][X2]L[Dab][Dab]T; lactam 4-C) | 1 µg/mL (≈ 0.781 µM) | 32 µg/mL (≈ 25 µM) | 1 µg/mL (≈ 0.781 µM) | – | 1 µg/mL (≈ 0.781 µM) | 32 µg/mL (≈ 25 µM) | 2 µg/mL (≈ 1.56 µM) | – | 0.7
6 | CC[C@H](C)CCCCC(=O)N[C@@H](CCN)C(=O)N[C@H](C(=O)N[C@@H](CCN)C(=O)N[C@H]1CCNC(=O)[C@H]([C@@H](C)O)NC(=O)[C@H](CCN)NC(=O)[C@H](CCN)NC(=O)[C@H](CC(C)C)NC(=O)[C@@H](Cc2ccccc2)NC(=O)[C@H](CCN)NC1=O)[C@@H](C)O (X1-[Dab]T[Dab][Dab][Dab][dF]L[Dab][Dab]T; lactam 4-C) | 0.25 µg/mL (≈ 0.208 µM) | 16 µg/mL (≈ 13.3 µM) | 0.125 µg/mL (≈ 0.104 µM) | 4 µg/mL (≈ 3.32 µM) | 0.5 µg/mL (≈ 0.415 µM) | 8 µg/mL (≈ 6.65 µM) | 0.25 µg/mL (≈ 0.208 µM) | 32 µg/mL (≈ 26.6 µM) | 1

Continued by falling MIC (Escherichia coli [1]), values first:

Row | MIC (Escherichia coli [1]) | MIC (Escherichia coli [2]) | MIC (Klebsiella pneumoniae [3]) | MIC (Klebsiella pneumoniae [4]) | MIC (Pseudomonas aeruginosa [5]) | MIC (Pseudomonas aeruginosa [6]) | MIC (Acinetobacter baumannii [7]) | MIC (Acinetobacter baumannii [8]) | Structure (SMILES) | selectivity ratio at 24 h [9]
7 | 0.25 µg/mL (≈ 0.224 µM) | 32 µg/mL (≈ 28.6 µM) | 0.25 µg/mL (≈ 0.224 µM) | 16 µg/mL (≈ 14.3 µM) | 0.5 µg/mL (≈ 0.447 µM) | 32 µg/mL (≈ 28.6 µM) | 0.5 µg/mL (≈ 0.447 µM) | > 64 µg/mL | CC(C)C[C@@H]1NC(=O)[C@@H](Cc2ccccc2)NC(=O)[C@H](CCN)NC(=O)[C@@H](NC(=O)[C@H](CN)NC(=O)[C@@H](NC(=O)[C@@H]2CNCCN2CC(C)C)[C@@H](C)O)CCNC(=O)[C@H]([C@@H](C)O)NC(=O)[C@H](CCN)NC(=O)[C@H](CCN)NC1=O | 16.6
8 | 0.25 µg/mL (≈ 0.221 µM) | 16 µg/mL (≈ 14.2 µM) | 0.06 µg/mL (≈ 0.0531 µM) | 4 µg/mL (≈ 3.54 µM) | 0.25 µg/mL (≈ 0.221 µM) | 4 µg/mL (≈ 3.54 µM) | 0.125 µg/mL (≈ 0.111 µM) | 64 µg/mL (≈ 56.6 µM) | CC(C)C[C@@H]1NC(=O)[C@@H](CC2CCCCC2)NC(=O)[C@H](CCN)NC(=O)[C@@H](NC(=O)[C@H](CN)NC(=O)[C@@H](NC(=O)C[C@H](CN)Cc2ccccc2)[C@@H](C)O)CCNC(=O)[C@H]([C@@H](C)O)NC(=O)[C@H](CCN)NC(=O)[C@H](CCN)NC1=O | 5.2
9 | 0.25 µg/mL (≈ 0.21 µM) | 2 µg/mL (≈ 1.68 µM) | 0.25 µg/mL (≈ 0.21 µM) | 0.5 µg/mL (≈ 0.419 µM) | 0.5 µg/mL (≈ 0.419 µM) | 1 µg/mL (≈ 0.839 µM) | 0.25 µg/mL (≈ 0.21 µM) | 0.5 µg/mL (≈ 0.419 µM) | CC(C)C[C@@H]1CNC[C@@H](C(=O)N[C@H](C(=O)N[C@@H](CN)C(=O)N[C@H]2CCNC(=O)[C@H]([C@@H](C)O)NC(=O)[C@H](CCN)NC(=O)[C@H](CCN)NC(=O)[C@H](CC(C)C)NC(=O)[C@@H](Cc3ccc(-c4ccccc4)cc3)NC(=O)[C@H](CCN)NC2=O)[C@@H](C)O)C1 | 1.2
10 | 0.25 µg/mL (≈ 0.222 µM) | 32 µg/mL (≈ 28.5 µM) | 0.125 µg/mL (≈ 0.111 µM) | – | 0.125 µg/mL (≈ 0.111 µM) | 8 µg/mL (≈ 7.12 µM) | 0.125 µg/mL (≈ 0.111 µM) | > 64 µg/mL | CC(C)C[C@@H]1NC(=O)[C@@H](Cc2ccccc2)NC(=O)[C@H](CCN)NC(=O)[C@@H](NC(=O)[C@H](CN)NC(=O)[C@@H](NC(=O)C[C@H](CN)Cc2ccccc2)[C@@H](C)O)CCNC(=O)[C@H]([C@@H](C)O)NC(=O)[C@H](CCN)NC(=O)[C@H](CCN)NC1=O ({GABA(3R-Bn)}-T[Dap][Dab][Dab][dF]L[Dab][Dab]T; lactam 3-C) | 12
11 | 0.125 µg/mL (≈ 0.109 µM) | 32 µg/mL (≈ 28 µM) | – | 4 µg/mL (≈ 3.5 µM) | 0.25 µg/mL (≈ 0.218 µM) | 8 µg/mL (≈ 6.99 µM) | 0.06 µg/mL (≈ 0.0524 µM) | 64 µg/mL (≈ 55.9 µM) | CC(C)C[C@@H]1NC(=O)[C@@H](CC2CCCCC2)NC(=O)[C@H](CCN)NC(=O)[C@@H](NC(=O)[C@H](CCN)NC(=O)[C@@H](NC(=O)C[C@H](CN)Cc2ccccc2)[C@@H](C)O)CCNC(=O)[C@H]([C@@H](C)O)NC(=O)[C@H](CCN)NC(=O)[C@H](CCN)NC1=O | 2.4
12 | 0.125 µg/mL (≈ 0.105 µM) | 8 µg/mL (≈ 6.7 µM) | 0.25 µg/mL (≈ 0.209 µM) | 0.5 µg/mL (≈ 0.419 µM) | 0.5 µg/mL (≈ 0.419 µM) | 4 µg/mL (≈ 3.35 µM) | 0.125 µg/mL (≈ 0.105 µM) | 4 µg/mL (≈ 3.35 µM) | CC(C)C[C@@H]1NC(=O)[C@@H](Cc2ccc(-c3ccccc3)cc2)NC(=O)[C@H](CCN)NC(=O)[C@@H](NC(=O)[C@H](CN)NC(=O)[C@@H](NC(=O)[C@@H]2CNCCN2CC(C)C)[C@@H](C)O)CCNC(=O)[C@H]([C@@H](C)O)NC(=O)[C@H](CCN)NC(=O)[C@H](CCN)NC1=O | 2.4
13 | 0.06 µg/mL (≈ 0.0537 µM) | 16 µg/mL (≈ 14.3 µM) | 0.125 µg/mL (≈ 0.112 µM) | 4 µg/mL (≈ 3.58 µM) | 0.06 µg/mL (≈ 0.0537 µM) | 8 µg/mL (≈ 7.17 µM) | 0.25 µg/mL (≈ 0.224 µM) | > 64 µg/mL | CC(C)C[C@@H]1NC(=O)[C@@H](Cc2ccccc2)NC(=O)[C@H](CCN)NC(=O)[C@@H](NC(=O)[C@H](CN)NC(=O)[C@@H](NC(=O)C[C@H](CN)C2CCCCC2)[C@@H](C)O)CCNC(=O)[C@H]([C@@H](C)O)NC(=O)[C@H](CCN)NC(=O)[C@H](CCN)NC1=O | 6.9

Reference: ChEMBL document CHEMBL4619736, “Direct modifications of the cyclic peptide Polymyxin B leading to analogues with enhanced in vitro antibacterial activity” (Bioorg Med Chem Lett, 2020)
